# SENP7 block: SENP7 protease inhibition; Q9BQF6; recombinant SENP7, Z-RLRGG-aminoluciferin luminescence, 40 min; inhibition, % at 5 µM; 330,000 tested, 1.5% active; AID 434973;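 active means inhibition above about 50% at the single test dose, limit read from the data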;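 further: plate controls were DMSO with enzyme for no effect and no enzyme buffer wells for full effect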
# Target sequence (Q9BQF6 706-1050 limits assumed): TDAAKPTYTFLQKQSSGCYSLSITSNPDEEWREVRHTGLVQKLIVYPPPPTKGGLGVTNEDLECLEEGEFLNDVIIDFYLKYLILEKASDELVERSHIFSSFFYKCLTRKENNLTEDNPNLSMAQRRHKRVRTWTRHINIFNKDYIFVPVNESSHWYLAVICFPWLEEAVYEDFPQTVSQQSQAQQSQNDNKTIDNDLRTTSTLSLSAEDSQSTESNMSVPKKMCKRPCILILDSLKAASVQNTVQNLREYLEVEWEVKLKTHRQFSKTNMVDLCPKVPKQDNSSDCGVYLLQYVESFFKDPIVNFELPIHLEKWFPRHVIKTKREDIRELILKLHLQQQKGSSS
# SENP1 FRET inh: SENP1 (human) catalytic domain inhibition; 360,000 tested, 0.21% active; AID 624204; inhibition, % at 10 µM; Q9P0U3; recombinant SENP1 catalytic domain, CyPet-SUMO1-YPet FRET cleavage;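 active means inhibition at least 30% at 10 µM, raw YFP signal under a set limit, fluorescence ratio 0.5 to 1.5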;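 further: 0% = enzyme with DMSO and 100% = no enzyme wells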
#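 Assay system – human recombinant His6-tagged SENP1 catalytic domain enzyme · Input – SENP1 enzyme, 20 pM final · Buffer or medium – Tris pH 8 buffer plus EDTA, NaCl, BME, BSA, NP40, catalase · Schedule – 50 min reaction at room temperature · Technique – FRET read of cyan and yellow fluorescence · Control set – no-enzyme wells low, DMSO-plus-enzyme wells high control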
# SENP8 block-1: blocks the human protease SENP8. purified SENP8, Z-RLRGG-aminoluciferin cleavage, luminescence. 330,000 tested, 1.2% active. inhibition, % at 10 µM. Q96LD8; in the data active means inhibition above about 50%
# Target sequence (Q96LD8 whole entry, looked up): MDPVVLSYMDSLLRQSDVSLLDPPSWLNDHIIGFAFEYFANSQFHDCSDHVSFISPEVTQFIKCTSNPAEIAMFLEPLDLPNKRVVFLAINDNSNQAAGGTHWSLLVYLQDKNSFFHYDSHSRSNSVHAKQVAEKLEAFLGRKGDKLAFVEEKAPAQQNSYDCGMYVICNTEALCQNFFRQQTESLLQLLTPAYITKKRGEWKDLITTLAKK
# SENP8 block-2: inhibitors of human SENP8 protease; recombinant SENP8, Nedd8 substrate fluorescence; inhibition, % at 20 µM; 360,000 tested, 0.64% active; in the data active means inhibition mostly above about 40%, no sharp cut-off; inactive means mostly below about 27%
# SENP6 block: SENP6 protease inhibition. Q9GZR1. 330,000 tested, 1.8% active. inhibition, % at 10 µM. Recombinant SENP6 catalytic domain, aminoluciferin luminescence. AID 2599;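 active means inhibition above about 50% at the single tested dose, limit read from the data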;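 further: plate controls were DMSO wells with enzyme for no effect and DMSO wells lacking enzyme for full effect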
# SENP8 confirm: confirmation of human SENP8 protease inhibitors; inhibition, % at 12.5 µM; 6,200 tested, 40% active; AID 488912; shares compounds with SENP7 block; Recombinant SENP8, Z-RLRGG-aminoluciferin luminescence, 60 min;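 active means mean inhibition across replicates above about 50%, limit read from the data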
# SENP6 conf: confirmation of human SENP6 protease inhibitors | recombinant SENP6, Z-RLRGG-aminoluciferin luminescence | AID 488915 | inhibition, % at 12.5 µM | 6,200 tested, 58% active | shares compounds with SENP7 block
# SENP7 confirm: human SENP7 inhibition, confirmed. shares compounds with SENP7 block. recombinant SENP7, Z-RLRGG-aminoluciferin luminescence, 40 min. inhibition, % at 12.5 µM. 6,200 tested, 69% active
# Casp3 SENP sel: inhibits human caspase-3 in SENP selectivity test; 6,200 tested, 60% active; shares compounds with SENP7 block; inhibition, % at 12.5 µM; AID 488918; purified caspase-3, Z-DEVD-aminoluciferin luminescence, 60 min;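 active means mean inhibition above about 50%, limit read from the data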;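 further: plate controls were enzyme with DMSO for no effect and wells without caspase-3 for full effect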
# Luc interf: counter-screen for SENP inhibitors: luminescence interference; shares compounds with SENP7 block; Pre-incubated SENP8/Z-RLRGG-aminoluciferin, luciferase luminescence interference; inhibition, % at 12.5 µM; 6,200 tested, 39% active; AID 488919;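 active means mean inhibition above about 50% when retested at one dose, limit read from the data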;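 further: plate controls were DMSO wells with completed reaction for no effect and substrate without enzyme for full effect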
# * marks the source's active call; other numbers are inactive results; / = not tested or not shown. An excerpt weighted towards active compounds, which were near 2.5% of everything screened.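 How the source made its calls, unless noted: active means mean inhibition above about 50% in the one-dose retest (limit read from the data); inactive means the rest.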
SMILES,SENP7 block,SENP1 FRET inh,SENP8 block-1,SENP8 block-2,SENP6 block,SENP8 confirm,SENP6 conf,SENP7 confirm,Casp3 SENP sel,Luc interf
CNC(=O)C1CCC(=O)N1Cc1c[nH]c2ccccc12 (centres undefined),/,-3.2,/,9.2,/,/,/,/,/,/
N/C(=N\OC(=O)c1cccc(Cl)c1)c1cccnc1,15.5,-1.2,7.2,15.6,46.1,/,/,/,/,/
O=C(c1ccc(COc2ccc(Cl)cc2)cc1)N1CCCCC1,75.1*,1.1,62.9*,16.2,86.9*,81.4*,77.9*,91.1*,59.9*,65.5*
COc1cccc(C(=O)Nc2nnc(-c3cccs3)s2)c1,52.9*,0.2,19.9,-482.8,53.2*,16.7,16.1,6.1,10.9,4.7
Cc1c(C)c2ccc(OCC(=O)Nc3ccccn3)c(C)c2oc1=O,100.5*,0.0,92.2*,-260.0,97.6*,58.6*,88.5*,38.9,92.6*,19.9
COC(=O)c1cc(NC(=O)c2c(F)c(F)c(F)c(F)c2F)cc(C(=O)OC)c1,-3.3,0.5,-4.4,17.7,-21.8,/,/,/,/,/
CC1=NN(C(N)=S)C(=O)C1N=Nc1ccccc1C(=O)O (centres undefined),2.6,0.6,-7.5,9.6,8.3,/,/,/,/,/
O=C1/C(=C\c2cccnc2)CCc2ccccc21,12.4,-1.3,26.5,18.5,74.4*,74.9*,62.6*,24.0,2.4,84.3*
Cc1nc(NC(=O)c2ccccc2)sc1-c1csc(NCCc2ccccc2)n1,56.6*,-7.7,29.7,-30.7,63.0*,-3.2,-0.9,9.6,46.4,11.6
O=C(Nc1cccc2ccccc12)c1cccc(F)c1,-4.3,-1.4,-7.4,5.2,0.3,/,/,/,/,/
Cc1ccc(-c2nc(-c3ccncc3)no2)cc1C,78.0*,0.5,79.4*,2.4,84.9*,53.3*,58.4*,76.4*,65.5*,30.0
CCc1ccc(/C=N\NC(=O)c2ccc(Br)o2)s1,31.4,3.4,15.4,-26.5,54.9*,40.7,37.3,76.0*,67.2*,53.7*
CCOc1ccc(-n2nc3ccc(N)cc3n2)cc1,40.8,-33.5,79.4*,-428.7,86.3*,85.1*,44.8,1.0,2.2,66.0*
CCc1ccc(OC(C)C(=O)Nc2ccc(S(=O)(=O)Nc3nccs3)cc2)cc1 (centres undefined),-4.7,0.3,20.1,9.9,9.8,/,/,/,/,/
O=C(Oc1ccc(-c2cn3c(n2)SCC3)cc1)c1ccccc1,71.4*,2.1,0.1,26.0,40.4,12.2,21.6,15.6,51.4*,26.5
Cc1nnc(SCC(=O)Nc2sccc2C#N)s1,-4.5,-2.9,3.5,-3.4,11.9,/,/,/,/,/
Cc1cccc(C)c1NC(=S)/C(=C(\[O-])c1cccs1)[n+]1ccccc1,4.8,-5.1,-5.0,13.5,-0.3,/,/,/,/,/
O=C(NCc1ccc(F)c(F)c1)C1Cc2c(-c3ccc4c(c3)OCO4)ccnc2O1 (centres undefined),/,-1.5,/,-67.5,/,/,/,/,/,/
COc1ccccc1NC(=O)C(=O)Nc1ccc2c(c1)N(C(=O)C1CC1)CCC2,56.1*,-0.3,-19.0,6.0,-7.5,-8.4,-5.5,-9.2,4.6,1.2
Cc1[nH]n(C(N)=S)c(=O)c1N=Nc1cc(-c2ccc(Br)cc2)[nH]n1,17.8,-0.7,55.1*,30.5,68.9*,-7.0,1.0,-5.9,-4.2,12.4
Cc1ccsc1C1NC(=O)c2c(sc3c2CCCC3)N1 (centres undefined),53.7*,-20.5,47.9,-241.0,73.9*,32.3,67.6*,81.7*,53.2*,22.4
N#CCCN(Cc1cccnc1)C(=S)NC(=O)c1ccccc1,8.8,-2.0,4.6,3.3,-11.3,/,/,/,/,/
Nc1c(C(=O)N/N=C/c2ccc(Cl)cc2)cnn1-c1ccccc1,6.0,2.3,7.7,-40.5,4.2,/,/,/,/,/
O=C(O)c1ccccc1C=NNc1ccccn1,/,1.6,/,-4.2,/,/,/,/,/,/
CC(C)N1C(=O)CC(Nc2cccc3cccc(N)c23)C1=O (centres undefined),/,-25.8,/,-84.2,/,/,/,/,/,/
SMILES,SENP7 block,SENP1 FRET inh,SENP8 block-1,SENP8 block-2,SENP6 block,SENP8 confirm,SENP6 conf,SENP7 confirm,Casp3 SENP sel,Luc interf
CCc1ccc(C(=O)Cn2ccsc2=N)cc1,80.7*,2.4,74.9*,2.6,78.6*,58.4*,53.5*,84.2*,65.5*,74.3*
CC(=O)c1ccc(NC(=O)CSc2nnc(NC(=O)c3ccco3)s2)cc1,46.7,1.1,54.8*,-23.4,55.4*,8.6,10.4,14.8,13.4,6.9
Cc1sc(NC(=O)c2ccc(Cl)s2)c(C(N)=O)c1C,52.2*,-0.3,1.1,-49.8,59.7*,-1.6,-2.5,5.1,28.2,4.8
COc1c(/C=N/NC(N)=S)c(C)nn1-c1ccccc1,9.4,0.2,69.7*,-0.5,-0.6,-19.7,-14.5,-7.6,-7.4,-7.9
Cc1cc2ncc(-c3ccccc3)nc2cc1C,96.9*,1.5,95.1*,-5.5,95.1*,96.9*,99.1*,102.3*,96.1*,91.9*
CCCc1nn(C)c(C(=O)Nc2ccc3ccccc3c2)c1Cl,36.5,-1.2,29.5,15.4,52.0*,-3.2,0.7,13.3,10.6,-1.2
C[C@H]1c2cccc(O)c2C(O)=C2C(=O)C3(O)C(O)=C(C(N)=O)C(=O)[C@@H](N(C)C)[C@@H]3[C@@H](O)[C@@H]21 (some centres undefined),9.6,6.5,3.3,1.0,-2.3,/,/,/,/,/
COc1ccc2c(c1OC)C(=O)N(c1cccc(C)c1)C2,59.2*,-2.4,32.8,-16.2,71.1*,65.2*,64.5*,89.8*,83.9*,70.2*
Cc1ccc(C)c(CNS(=O)(=O)c2c(C(=O)N3CCCC3)c(C)n(C)c2C)c1,-14.6,2.9,-9.7,-14.9,-12.4,/,/,/,/,/
Cc1cc(S(=O)(=O)N2c3ccc(F)cc3CCC2C)ccc1-n1cnnn1 (centres undefined),-1.3,-1.6,0.1,8.4,-13.1,/,/,/,/,/
C/C(=N\NC(=O)c1ccccc1[N+](=O)[O-])c1c(O)cc(C)oc1=O,4.0,0.8,3.4,19.3,-11.3,/,/,/,/,/
Cc1noc(C)c1C(=O)N1CCC2(CC1)Oc1ccc(F)cc1C(=O)C21CC(c2ccc(Cl)cc2)=NO1 (centres undefined),13.2,3.0,-10.1,-10.9,-1.4,/,/,/,/,/
O=C(Nc1ccc2ccccc2c1)c1ccccc1F,91.9*,-0.2,81.8*,7.6,85.5*,64.1*,88.6*,97.7*,81.9*,87.9*
O=C(/C=C/c1ccco1)Nc1sc2c(c1C(=O)O)CCC2,43.7,2.7,83.8*,9.2,92.4*,90.9*,90.5*,99.4*,93.7*,91.7*
CS(=O)(=O)NCCC1=CCCCC1,1.7,-2.0,10.0,12.0,4.0,/,/,/,/,/
Nc1nc(CCl)nc(Nc2ccccc2)n1,5.5,-0.5,-15.2,22.0,-13.3,/,/,/,/,/
Cc1cccc(NC(=S)c2nc3ccccc3s2)c1,89.9*,2.5,84.0*,26.2,65.5*,62.5*,82.6*,89.5*,74.4*,25.7
O=C(Nc1ccccc1)c1ccc(-c2ccccc2)s1,83.9*,-1.1,35.1,-19.0,45.3,21.9,43.6,38.9,67.2*,17.4
CN1CCN(C2=C(NS(=O)(=O)c3cccs3)C(=O)c3ccccc3C2=O)CC1,7.3,-16.9,9.1,30.1,16.7,/,/,/,/,/
